What was measured:
Clostridioides difficile [1] = experiment: (§1) Antibacterial activity against Clostridium difficile R20291 assessed as inhibition of spore germination in presence of 6 mM taurocholate and 12 mM glycine measured every minute for 2 hrs by standard optical density assay; format: functional, organism-based
Outline: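 IC50 was determined on R20291 spores across a range of compound concentrations in sodium phosphate medium with 6 mM taurocholate and 12 mM glycine. Germination was read as the decrease in absorbance at 580 nm.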

Clostridioides difficile [2] = experiment: as §1, with “germination by measuring heat activated spore germination levels at 125 uM” for “germination”, “assay relative to control” for “assay”; format: functional; parameters: scale not given: the % may be the effect or the level left
Outline: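 R20291 spores were screened at a single 125 µM concentration, with germination followed as the fall in absorbance at 580 nm. Compounds not soluble at 125 µM by visual inspection were discarded. Inhibition is relative to untreated spore samples.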

Clostridioides difficile [3] = experiment: Antibacterial activity against Clostridium difficile R20291 assessed as inhibition of spore germination in complex BHIS media containing 6 mM taurocholate measured every minute for 2 hrs by standard optical density assay; format: functional, organism-based
Outline: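 IC50 was determined on R20291 spores across multiple compound concentrations in complex BHIS medium supplemented with 6 mM taurocholate. Germination was monitored as the decline in absorbance at 580 nm.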

Clostridioides difficile [4] = experiment: Potency index, ratio of IC50 for chenodeoxycholate to IC50 for test compound for inhibition of spore germination in Clostridium difficile R20291 in presence of 6 mM taurocholate and 12 mM glycine measured every minute for 2 hrs by standard optical density assay; format: functional

Which IC50 (Clostridioides difficile [1]) does the source give for `C[C@H](CCC(=O)Nc1ccc(O)cc1)[C@H]1CC[C@H]2[C@@H]3[C@H](O)C[C@@H]4C[C@H](O)CC[C@]4(C)[C@H]3C[C@H](O)[C@]12C` here?
The IC50 was 36 µM.

And the Activity (Clostridioides difficile [2])?
Its Activity is 20%.

Which results are given for `Cc1ccc(F)cc1NC(=O)CC[C@@H](C)[C@H]1CC[C@H]2[C@@H]3[C@H](O)C[C@@H]4C[C@H](O)CC[C@]4(C)[C@H]3C[C@H](O)[C@]12C`?
IC50 (Clostridioides difficile [1]): 14 µM; Activity (Clostridioides difficile [2]): 9%

How did the IC50 (Clostridioides difficile [1]) turn out when `C[C@H](CCC(=O)NCC1CC1)[C@H]1CC[C@H]2[C@@H]3[C@H](O)C[C@@H]4C[C@H](O)CC[C@]4(C)[C@H]3C[C@H](O)[C@]12C` was run?
The IC50 was 24.3 µM.

What about the Activity (Clostridioides difficile [2]) of the same molecule?
The Activity was 15%.

With `C[C@H](CCC(=O)Nc1ccccc1)[C@H]1CC[C@H]2[C@@H]3[C@H](O)C[C@@H]4C[C@H](O)CC[C@]4(C)[C@H]3C[C@H](O)[C@]12C` as the molecule, how does the IC50 (Clostridioides difficile [1]) read?
Its IC50 is 1.8 µM.

And the Activity (Clostridioides difficile [2])?
Its Activity is 3%.

What about the IC50 (Clostridioides difficile [3]) of the same molecule?
Its IC50 is 1.8 µM.

What about the “Ratio IC50” value (Clostridioides difficile [4]) of the same molecule?
The value was >225.

With `C[C@H](CCC(=O)Nc1ccncc1)[C@H]1CC[C@H]2[C@@H]3[C@H](O)C[C@@H]4C[C@H](O)CC[C@]4(C)[C@H]3C[C@H](O)[C@]12C` as the molecule, how does the IC50 (Clostridioides difficile [1]) read?
Its IC50 is 30.1 µM.

What about the Activity (Clostridioides difficile [2]) of the same molecule?
Its Activity is 17%.

What does the source list for `COc1cccc(NC(=O)CC[C@@H](C)[C@H]2CC[C@H]3[C@@H]4[C@H](O)C[C@@H]5C[C@H](O)CC[C@]5(C)[C@H]4C[C@H](O)[C@]23C)c1`?
IC50 (Clostridioides difficile [1]): 78 µM; Activity (Clostridioides difficile [2]): 55%

`COc1ccccc1NC(=O)CC[C@@H](C)[C@H]1CC[C@H]2[C@@H]3[C@H](O)C[C@@H]4C[C@H](O)CC[C@]4(C)[C@H]3C[C@H](O)[C@]12C` was tested. Which IC50 (Clostridioides difficile [1]) did it give?
Its IC50 is 9.8 µM.

And the Activity (Clostridioides difficile [2])?
The Activity was 8%.

Which IC50 (Clostridioides difficile [1]) does the source give for `C[C@H](CCC(=O)NC1CC1)[C@H]1CC[C@H]2[C@@H]3[C@H](O)C[C@@H]4C[C@H](O)CC[C@]4(C)[C@H]3C[C@H](O)[C@]12C` here?
The IC50 was 25 µM.

And the Activity (Clostridioides difficile [2])?
Its Activity is 6%.

Which results are given for `CC(C)CNC(=O)CC[C@@H](C)[C@H]1CC[C@H]2[C@@H]3[C@H](O)C[C@@H]4C[C@H](O)CC[C@]4(C)[C@H]3C[C@H](O)[C@]12C`?
IC50 (Clostridioides difficile [1]): 154 µM; Activity (Clostridioides difficile [2]): 62%

Which results are given for `C[C@H](CCC(=O)NCc1ccccc1[N+](=O)[O-])[C@H]1CC[C@H]2[C@@H]3[C@H](O)C[C@@H]4C[C@H](O)CC[C@]4(C)[C@H]3C[C@H](O)[C@]12C`?
IC50 (Clostridioides difficile [1]): 225 µM; Activity (Clostridioides difficile [2]): 113%

`C[C@H](CCC(=O)NC1CCCC1)[C@H]1CC[C@H]2[C@@H]3[C@H](O)C[C@@H]4C[C@H](O)CC[C@]4(C)[C@H]3C[C@H](O)[C@]12C` was tested. Which IC50 (Clostridioides difficile [1]) did it give?
The IC50 was 34.1 µM.

What about the Activity (Clostridioides difficile [2]) of the same molecule?
Its Activity is 6%.

`C[C@H](CCC(=O)Nc1cccc(F)c1)[C@H]1CC[C@H]2[C@@H]3[C@H](O)C[C@@H]4C[C@H](O)CC[C@]4(C)[C@H]3C[C@H](O)[C@]12C` was tested. Which IC50 (Clostridioides difficile [1]) did it give?
Its IC50 is 16 µM.

What about the Activity (Clostridioides difficile [2]) of the same molecule?
Its Activity is 8%.

Reference: ChEMBL document CHEMBL4325828, “The Design, Synthesis, and Characterizations of Spore Germination Inhibitors Effective against an Epidemic Strain of Clostridium difficile” (J Med Chem, 2018)
